Drawing on ChEMBL document CHEMBL1122185, “Tricyclics with analgesic and antidepressant activity. 2. [[(Alkylamino)ethyl]thio]dibenzo[b,f]thiepins and 10,11-dihydro derivatives” (1982), this text covers ED50 and Inhibition for 15 compounds.

Values joined by “and” are separate entries in the source; they are usually repeats but may differ in a detail not shown here. Equal entries are not always repeated. A value given as a limit tells only on which side of the number the result lay.

Holding throughout (format): functional
Test [1] concerns Mus musculus. Nature of the test: Antidepressant activity was determined to prevent tetrabenazine-induced ptosis(TBZ) after intraperitoneal administration in mice. To be noted: ip. Summed up:
(§1)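 Mouse model measuring prevention of tetrabenazine-induced ptosis, with dosing orally or intraperitoneally. The vehicle was distilled water with a few drops of Tween 80. ED50 values were calculated by linear-regression analysis, with 95% confidence limits in parentheses.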

Test [2] has as its system Rattus norvegicus. Nature of the test: Antidepressant activity was determined for potentiation of head twitching induced by 5-hydroxytryptophan-(5-HTP) after intraperitoneal administration in pargyline-pretreated rats. To be noted: ip. Put shortly: (§2)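 In pargyline-pretreated rats, potentiation of 5-hydroxytryptophan-induced head twitching (stereotypy) was measured after intraperitoneal dosing. The vehicle was distilled water plus a few drops of Tween 80. ED50 was derived by linear regression with 95% confidence limits.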

The test system of test [3] is Mus musculus. The test can be described thus: Analgesic activity was determined for delay in response to noxious heat stimuli after intraperitoneal administration in mice, in tail flick assay. Summed up:
(§3)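 D'Amour-Smith tail-flick method in mice: delay in response to a noxious heat stimulus. Compounds were given in a vehicle of distilled water with a few drops of Tween 80. ED50 was calculated by linear-regression analysis with 95% confidence limits.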
On the technique in general: In hot-plate and tail-flick tests a longer latency is read as antinociception.

In test [4] the test system is Mus musculus. The test can be described thus: Antidepressant activity was determined to prevent tetrabenazine-induced ptosis(TBZ) after oral administration in mice. Summed up:
as §1

Test [5] concerns Mus musculus. The test can be described thus: Analgesic activity was determined for inhibition of phenyl-p-quinone-induced writhing (PQW) after subcutaneous administration in mice. Particulars: for ED50: sc. Put shortly:
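Mice were given phenyl-p-quinone to induce writhing, and inhibition of writhing was scored after subcutaneous dosing. The vehicle was distilled water with a few drops of Tween 80. ED50 was obtained by linear regression with 95% confidence limits.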
(In writhing tests, fewer writhes than in controls are read as antinociception.)

The subject of test [6] is Mus musculus. Nature of the test: Antidepressant activity was determined to prevent tetrabenazine-induced ptosis(TBZ) after oral administration in mice.(value in parentheses indicates 95% confidence limits). Summed up: as §1
For test [7], the system named is Mus musculus. Nature of the test: Analgesic activity was determined for delay in response to noxious heat stimuli after subcutaneous administration in mice, in tail flick assay. To be noted: for ED50: sc. Put shortly: as §3
Test [8] concerns Rattus norvegicus. Nature of the test: Antidepressant activity was determined for potentiation of head twitching induced by 5-hydroxytryptophan-(5-HTP) after intraperitoneal administration in pargyline-pretreated rats,. Particulars: ip. Put shortly:
as §2

Where [9] appears, read: Mus musculus, po, read-out: ED50.

For orientation: ED50 means the dose that gives a 50% effect, or the effect in half of the subjects. What is called Inhibition is the share of the control response that was lost under treatment. For the compound `CNCCSC1Cc2ccccc2Sc2ccc(F)cc21` (stereo unspecified), the ED50 in test [1] worked out at 0.28 mg/kg; in test [2], 8.1 mg/kg; in test [4] (setting [9]), 1.5 mg/kg; in test [5], 2.9 mg/kg. Moreover, in test [3], the Inhibition is on record as 60%.

`CN(C)CCSC1=Cc2ccccc2Sc2ccc(F)cc21`: the 50% effective dose (ED50) in test [6] was 3.6 mg/kg; in test [2], more than 10 mg/kg; in test [5] it was more than 10 mg/kg; in test [7], more than 25 mg/kg.

Consider `CNCCSC1=Cc2ccccc2Sc2ccc(O)cc21`, for which the 50% effective dose (ED50) is more than 10 mg/kg in test [2], 2 mg/kg in test [4] (setting [9]), more than 10 mg/kg in test [5] and more than 25 mg/kg in test [7].

As for `CN(C)CCSC1=Cc2ccccc2Sc2ccc(Cl)cc21`, the median effective dose (ED50) in test [2] was more than 10 mg/kg; in test [4] (setting [9]) it was 3.7 mg/kg; in test [5] it was 14.6 mg/kg; in test [7], more than 25 mg/kg.

Turning to `CN(C)CCSC1Cc2ccccc2Sc2ccccc21` (stereo unspecified), the ED50 in test [2] is more than 10 mg/kg; in test [5] it was 3.3 mg/kg. Also, the Inhibition in test [4] and in test [7] was 60% in each case.

As for `CNCCSC1=Cc2ccccc2Sc2ccc(Cl)cc21`, the median effective dose (ED50) in test [2] is more than 10 mg/kg; in test [5] it was 12.5 mg/kg; in test [7], more than 25 mg/kg.

As for `CN(C)CCSC1Cc2ccccc2Sc2ccc(F)cc21` (stereo unspecified), the median effective dose (ED50) in test [8] was more than 10 mg/kg; in test [4], 0.91 mg/kg; in test [4] (setting [9]) it was 1.2 mg/kg; in test [5], 9 mg/kg; in test [7] it was more than 25 mg/kg.

In the case of `CNCCSC1Cc2ccccc2Sc2ccccc21` (stereo unspecified), the median effective dose (ED50) in test [2] is more than 10 mg/kg; in test [4] (setting [9]), 8 mg/kg; in test [5], 4.2 mg/kg. The compound also displayed an Inhibition in test [7] of 60%.

In the case of `CN(C)CCSC1Cc2ccccc2Sc2ccc(Cl)cc21` (stereo unspecified), the results for the 50% effective dose (ED50) in test [2], in test [5] and in test [7] were more than 10 mg/kg, more than 10 mg/kg and more than 25 mg/kg, respectively.

As to `CNCCSC1=Cc2ccccc2Sc2ccc(F)cc21`, the 50% effective dose (ED50) in test [2] is more than 10 mg/kg; in test [4] (setting [9]), 5.2 mg/kg; in test [5], 8.9 mg/kg. The compound also gave an Inhibition in test [7] of 50%.

`CNCCSC1Cc2ccccc2Sc2ccc(Cl)cc21` (stereo unspecified): the 50% effective dose (ED50) in test [2] amounted to 50 mg/kg; in test [3] (ip), 63.6 mg/kg; in test [5] it was 4.4 mg/kg.

Consider `CN(C)CCSC1=Cc2ccccc2Sc2ccccc21`, for which the 50% effective dose (ED50) in test [2] was more than 10 mg/kg; in test [4] (setting [9]), more than 20 mg/kg; in test [7], more than 25 mg/kg. The compound also yielded an Inhibition in test [5] of 64%.

In the case of `CNCCSC1=Cc2ccccc2Sc2ccccc21`, the values for the median effective dose (ED50) in test [6], in test [2] and in test [7] were 23.9 mg/kg, more than 10 mg/kg and more than 25 mg/kg, respectively.

Turning to `CC(C)=CCN1CC[C@]2(C)c3cc(O)ccc3C[C@H]1[C@H]2C` [(+)-PENTAZOCINE], the values for the ED50 in test [5] and in test [7] were 2.4 mg/kg and 14.6 mg/kg, respectively.

Take `CN(C)CCCN1c2ccccc2CCc2ccccc21` [IMIPRAMINE]: the median effective dose (ED50) was more than 10 mg/kg in test [2]; 2.8 mg/kg and 1.3 mg/kg in test [4]; 10.7 mg/kg in test [5]; more than 25 mg/kg in test [7].
